# High-throughput results from PubChem BioAssay.
# Sampled rows, rich in hits. Any-hit rate of the full collection: about 3.1%.
# GPR7 antagonist: antagonists of human GPR7 (neuropeptides B/W receptor 1) | P48145 | GPR7-expressing cells, fluorescence antagonist assay | inhibition, % at 4.4 µM | 290,000 tested, 1.1% active; in the data active = inhibition above about 16%, passing the limit was not always enough;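 also: cells stimulated with the agonist NPW; 0% = agonist with vehicle and 100% = vehicle without agonist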
# OX1R antag-1: human HCRTR1 antagonism; O43613; CHO/OX1R cells, Fluo-8 calcium fluorescence, orexin A; inhibition, % at 5 µM; 330,000 tested, 0.43% active;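 active = inhibition above its plate's threshold, mean inhibition of all tested compounds on the plate plus 3 SD, cut at about 37% in these data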;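 also: 0% = orexin A challenge wells and 100% = SB-334867-A antagonist wells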
# Target sequence (O43613 whole entry, looked up): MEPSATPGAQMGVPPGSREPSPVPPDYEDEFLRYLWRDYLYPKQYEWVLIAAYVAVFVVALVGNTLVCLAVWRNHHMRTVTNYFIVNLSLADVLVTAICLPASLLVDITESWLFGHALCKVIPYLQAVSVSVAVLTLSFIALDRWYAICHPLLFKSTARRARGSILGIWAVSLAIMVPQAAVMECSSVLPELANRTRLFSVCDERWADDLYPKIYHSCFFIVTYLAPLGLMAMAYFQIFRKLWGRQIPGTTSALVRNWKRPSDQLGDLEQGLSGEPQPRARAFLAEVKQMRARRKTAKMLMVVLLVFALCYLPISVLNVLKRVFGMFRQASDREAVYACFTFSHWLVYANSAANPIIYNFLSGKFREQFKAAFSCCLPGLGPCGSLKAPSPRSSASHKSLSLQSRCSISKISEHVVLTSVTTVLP
# CHO parental Ca: counter-screen for OX1R antagonists: effect in parental CHO cells | 330,000 tested, 0.63% active | parental CHO-K1, ATP-induced calcium, Fluo-8 fluorescence | inhibition, % at 5.6 µM;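 active = inhibition above that plate's mean sample inhibition plus 3 SD, cut at about 26% in these data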;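 also: 0% = ATP-challenged DMSO wells and 100% = DMSO wells without ATP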
#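 Assay system – parental CHO cells · Reagent – ATP stimulus · Detection – intracellular calcium via Fluo-8 no-wash fluorescent dye · Evaluation – percent inhibition of ATP-evoked calcium rise, normalized to controls · Controls – ATP wells versus no-ATP DMSO wells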
# GalR3 antagonist: human GalR3 antagonism; O60755; HEK293 GalR3-CNG cAMP membrane potential fluorescence; galR3 body fused to GalR1 C-terminus; inhibition, % at 3 µM; AID 651719; 360,000 tested, 0.44% active;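 active = inhibition above the screen-wide average plus 3 SD, cut at about 13% in these data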;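 also: forskolin and galanin both at EC90 stimulate the cells; cAMP rise reported by CNG channel membrane potential dye signal; 0% = forskolin plus galanin with DMSO and 100% = forskolin alone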
# OX1R antag-2: OX1R (human) antagonism; O43613; OX1R-expressing cells, FRET antagonist read-out; inhibition, % at 6.6 µM; 330,000 tested, 1.8% active; in the data active = inhibition mostly above about 38%, no sharp cut-off; inactive = mostly below about 40%;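 also: 0% = agonist challenge alone and 100% = reference antagonist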
# GPR7 antag cf: human GPR7 antagonism, confirmation assay | inhibition, % at 4.4 µM | GPR7-expressing cells, calcium fluorescence antagonist mode | shares compounds with GPR7 antagonist | AID 1952 | 2,400 tested, 52% active; in the data active = inhibition above about 24%;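 also: stimulated with the GPR7 agonist NPW; 0% = agonist plus vehicle and 100% = vehicle alone without agonist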
# MCHR1 antagonist: MCHR1 (human) antagonism in GPR7 counter-screen. shares compounds with GPR7 antagonist. MCHR1-expressing cells, fluorescence antagonist assay. inhibition, % at 4.4 µM. 2,400 tested, 62% active. AID 2148; in the data active = inhibition above about 22%;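 also: 0% = vehicle with agonist and 100% = vehicle without agonist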
# Active calls of the source: *; . = no result shown.
SMILES,GPR7 antagonist,OX1R antag-1,CHO parental Ca,GalR3 antagonist,OX1R antag-2,GPR7 antag cf,MCHR1 antagonist
CCOc1cc(CNCCO)cc(Br)c1OCc1ccc(Cl)cc1,54*,10,1,-10,4,70*,78*
CC(OC(=O)C1CCCCC1)C(=O)Nc1cccc([N+](=O)[O-])c1 (centres undefined),.,11,-9,-1,4,.,.
CC#CCN(CC#CC)S(=O)(=O)c1ccc(-n2cnnn2)c(OC)c1,24*,-7,-7,-7,8,11,5
O=[N+]([O-])c1ccc(N2CCSCC2)cc1,29*,-2,-12,-3,28,5,6
CC(C)(C)CNc1cc(N2CCCC2)ccc1[N+](=O)[O-],-7,-14,-14,.,9,.,.
C/C(=N/NC(=O)c1cccs1)c1cccc(NC(=O)C2CC2)c1,36*,-18,-1,-3,29,-5,8
O=C(NCCN1CCOCC1)c1cc(Br)ccc1Cl,29*,-1,-3,-2,3,-12,12
CCCS(=O)(=O)NC(=O)C1(C)CCCN(C(=O)c2cccc(Cl)c2)C1 (centres undefined),.,.,.,0,.,.,.
Cc1cccc(C(=O)N=c2c(C#N)cc3c(=O)n4cccc(C)c4nc3n2Cc2ccco2)c1,2,-20,-16,-7,44,.,.
Cc1noc(C)c1CSc1nnc(-c2ccccc2)o1,23*,-2,-12,-3,9,31*,22*
CCc1ccc2[nH]c(=O)c(C(c3nnnn3Cc3ccccc3)N3CCOCC3)cc2c1 (centres undefined),5,-29,-18,-3,10,.,.
Cc1ccc(C(=O)C[n+]2cc(-c3ccc(C)cc3)n3c2CCCCC3)cc1,60*,17,1,20*,-1,32*,50*
Cc1nn(CCO)c(N)c1C1(O)C(=O)Nc2c(Cl)cc(Cl)cc21 (centres undefined),6,-13,-7,-1,68,.,.
CCn1nnc(NC(=O)c2ccc(-c3ccccc3[N+](=O)[O-])o2)n1,-2,-7,-3,-7,10,.,.
C=CCN1C(=O)S/C(=C/c2ccc(Sc3nc4ccccc4[nH]3)o2)C1=O,54*,47*,27,-5,41,37*,75*
CCN1C(=O)[C@H]2[C@@H](c3ccc(C)cc3)N3C(=O)N(c4ccc(C)cc4)C(=O)[C@@]3(Cc3ccc(Cl)cc3)[C@H]2C1=O,0,-32,-20,-9,14,.,.
O=C([C@H](Cc1ccc(O)cc1)n1cc(CCO)nn1)N1CCNCC1,-18,-1,-6,-4,12,.,.
CC1CCN(c2cc(N(C)CCO)c([N+](=O)[O-])c3nonc23)CC1,-8,-13,-4,-4,39,.,.
Nc1ccc(-c2nc3cc(N)ccc3o2)cc1,-9,-7,-11,-8,11,.,.
CCOc1ccc(Oc2c(/C=N/NC(=O)COc3ccccc3OC)c(C)nn2-c2ccccc2)cc1,35*,-36,-13,1,9,33*,47*
O=C1CSC(c2ccc(F)c(F)c2)N1c1ccccc1F (centres undefined),-8,0,-7,0,4,.,.
CC(=O)Nc1ccc(Sc2ncccc2C(=O)Nc2ccc(OC(F)(F)F)cc2)cn1,97*,88*,77*,-6,10,98*,103*
COCn1ccnc1C(=O)c1ccco1,.,.,.,-2,.,.,.
O=[N+]([O-])c1cccc(S(=O)(=O)NCC2CC3CCC2C3)c1 (centres undefined),38*,-22,-4,-11,-6,-2,-9
CCc1ccc(C2CC(c3ccccc3C)n3nc(N)nc3N2)cc1 (centres undefined),25*,11,-8,-3,22,11,4
COc1ccccc1CNCC(O)(c1ccc(F)cc1)c1ccc(F)cc1,40*,-44,-27,-14,6,41*,36*
Cc1ccc(NC(=O)NCCN2CCCCC2)cc1,-18,-24,-16,-4,0,.,.
COC(=O)C1=C(C)N(Cc2ccccc2)C(=NCC(C)C)N[C@H]1c1ccccc1,47*,-6,-3,.,21,50*,40*
CC(NC(=O)COC(=O)c1cccc(S(=O)(=O)N2CCCC2)c1)c1ccccc1 (centres undefined),.,-18,-14,-5,8,.,.
CCC(=O)c1cn(CC(=O)Nc2cccc(C)c2C)c2ccccc12,-4,-15,-19,-8,-1,.,.
